{"source": "paper PMC6925959", "about": "(Journal of medicinal chemistry, 2019)", "key": {"[1]": {"system": "tubulin", "assay": "Inhibition of [3H]colchicine binding to tubulin", "conditions": "1.0 µM tubulin, 5.0 µM [3H]colchicine"}, "[2]": {"system": "PC3-DAB2IP-luc human prostate tumor xenograft", "assay": "In vivo vascular disruption by dynamic bioluminescence imaging", "design": "species or system rat", "outline": "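Three male […] rats (about 6 weeks old, 100-120 g) carried s.c. right-thigh PC3-DAB2IP-luc tumors (5 X 10⁵ cells in 30% Matrigel), treated once tumors reached ≥1 cm diameter. Prodrug in saline was given IP as single or sequential doses, with CA4P IP as control. Under 3% isoflurane, 120 mg/kg D-luciferin was injected s.c. in the neck, fresh at each session. Tumor-ROI light emission was imaged over about 30 min at baseline, 4 h and 24 h.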"}, "[3]": {"system": "tumor vasculature", "conditions": "30 mg/kg, rats; cited from earlier work"}, "[4]": {"system": "purified bovine brain tubulin", "assay": "Inhibition of tubulin polymerization", "assay_type": "biochemical", "conditions": "cell-free assay"}, "[5]": {"system": "SK-OV-3 (ovarian) cancer cell line", "assay": "SRB growth inhibition assay, SK-OV-3", "assay_type": "cell-based", "conditions": "Homo sapiens, SK-OV-3, 48 h, read-out: GI50 (μM) SRB assay SK-OV-3"}, "[6]": {"system": "DU-145 (prostate) cancer cell line", "assay": "SRB growth inhibition assay, DU-145", "assay_type": "cell-based, human", "conditions": "read-out: GI50 (μM) SRB assay DU-145"}, "[7]": {"system": "NCI-H460 (lung) cancer cell line", "assay": "SRB growth inhibition assay, NCI-H460", "assay_type": "cell-based, human", "conditions": "read-out: GI50 (μM) SRB assay NCI-H460"}}, "note": "Entries after “also recorded” stand apart in the source; their conditions may differ. Read-outs that look alike come from different tables or passages of the source.", "data": [{"molecule": "COc1ccc(/C=C\\c2cc(OC)c(OC)c(OC)c2)cc1O", "note": "[CA4, combretastatin A-4, reference compound]", "values": [{"measurement": "% Inhibition of colchicine binding ± SD", "setting": "[1]; compound at 1 μM", "value": "84 ± 3", "unit": "%"}]}, {"molecule": "COc1ccc(/C=C\\c2cc(OC)c(OC)c(OC)c2)cc1OP(=O)([O-])[O-].[Na+].[Na+]", "note": "[CA4P, combretastatin A-4 phosphate, reference compound]", "values": [{"measurement": "Extent and longevity of diminished BLI signal compared with 40 mg/kg 69", "setting": "[2]; 30 mg/kg IP, rat", "value": "very similar effect"}, {"measurement": "Vascular shutdown", "setting": "[3]", "value": "extensive vascular shutdown"}]}, {"molecule": "COCCOCCOc1c(OC)ccc2c1CCCC=C2c1cc(OC)c(OC)c(OC)c1", "note": "[Compound 8, 3-Methoxy-4-(2-(2-methoxyethoxy)ethoxy)-9-(3,4,5-trimethoxyphenyl)-6,7-dihydro-5H-benzo[7]annulene]", "values": [{"measurement": "Inhibition of tubulin polymerization (in words)", "setting": "[4]", "value": "loss of inhibitory activity"}]}, {"molecule": "COc1cc(C2=CCCCc3c2ccc(OC)c3OCCO)cc(OC)c1OC", "note": "[Compound 11, 2-((3-Methoxy-9-(3,4,5-trimethoxyphenyl)-6,7-dihydro-5H-benzo[7]annulen-4-yl)oxy)ethan-1-ol]", "values": [{"measurement": "Inhibition of tubulin polymerization (in words)", "setting": "[4]", "value": "loss of inhibitory activity"}]}, {"molecule": "COc1ccc2c(c1O)CCCC(O)C2(O)c1cc(OC)c(OC)c(OC)c1", "note": "(stereo not drawn) [Compound 15, 2-Methoxy-5-(3,4,5-trimethoxyphenyl)-6,7,8,9-tetrahydro-5H-benzo[7]annulene-1,5,6-triol]", "values": [{"measurement": "% Inhibition of colchicine binding ± SD", "setting": "[1]; compound at 5 μM", "value": "0 (5 μM) %"}]}, {"molecule": "COc1ccc2c(c1CO)CCCC=C2c1cc(OC)c(OC)c(OC)c1", "note": "[Compound 28, (3-Methoxy-9-(3,4,5-trimethoxyphenyl)-6,7-dihydro-5H-benzo[7]annulen-4-yl)methanol]", "values": [{"measurement": "GI50", "setting": "[5]", "value": 40.3, "unit": "nM"}]}, {"molecule": "COc1cc(C2(O)C=CCCc3c2ccc(OC)c3OC)cc(OC)c1OC", "note": "(stereo not drawn) [Compound 56, 1,2-Dimethoxy-5-(3,4,5-trimethoxyphenyl)-8,9-dihydro-5H-benzo[7]annulen-5-ol]", "values": [{"measurement": "Inhibition of tubulin polymerization (in words)", "setting": "[4]", "value": "lack of tubulin activity"}, {"measurement": "% Inhibition of colchicine binding ± SD", "setting": "[1]; compound at 5 μM", "value": "0 (5 μM) %"}]}, {"molecule": "COc1cc(C2CCc3c(ccc(OC)c3OC)C(=O)C2)cc(OC)c1OC", "note": "(stereo not drawn) [Compound 57, 1,2-Dimethoxy-7-(3,4,5-trimethoxyphenyl)-6,7,8,9-tetrahydro-5H-benzo[7]annulen-5-one]", "values": [{"measurement": "Inhibition of tubulin polymerization (in words)", "setting": "[4]", "value": "lack of activity"}, {"measurement": "% Inhibition of colchicine binding ± SD", "setting": "[1]; compound at 5 μM", "value": "0 (5 μM) %"}]}, {"molecule": "COc1ccc2c(c1O)CC=CC=C2c1cc(OC)c(OC)c(OC)c1", "note": "[Compound 68, 3-Methoxy-9-(3,4,5-trimethoxyphenyl)-5H-benzo[7]annulen-4-ol]", "values": [{"measurement": "GI50", "setting": "[5]", "value": 6.9, "unit": "nM"}, {"measurement": "GI50", "setting": "[6]; Homo sapiens, DU-145, 48 h", "value": 97.6, "unit": "nM"}]}, {"molecule": "COc1cc(C2=CC=CCc3c2ccc(OC)c3OP(=O)([O-])[O-])cc(OC)c1OC.[Na+].[Na+]", "note": "[Compound 69, Sodium 3-methoxy-9-(3,4,5-trimethoxyphenyl)-5H-benzo[7]annulen-4-yl phosphate]", "values": [{"measurement": "Inhibition of tubulin polymerization (in words)", "setting": "[4]", "value": "inactive"}, {"measurement": "GI50", "setting": "[5]", "value": 15.3, "unit": "nM"}, {"measurement": "GI50", "setting": "[6]; Homo sapiens, DU-145, 48 h", "value": 23.9, "unit": "nM"}, {"measurement": "Change in BLI light emission / vascular perturbation", "setting": "[2]; 10 mg/kg IP, rat", "value": "minimal change in light emission; also recorded: no vascular perturbation"}, {"measurement": "Recovery of BLI signal", "setting": "[2]; 40 mg/kg IP, 24 h, rat", "value": "substantial recovery"}, {"measurement": "Appearance of the rats", "setting": "[2]; 40 mg/kg IP, 48 h", "value": "appeared healthy"}, {"measurement": "Tolerability", "setting": "[2]; 80 mg/kg IP, rat", "value": "well tolerated"}, {"measurement": "Vascular disruption at the higher dose", "setting": "[2]; 80 mg/kg IP, rat, compared with 40 mg/kg", "value": "did not show additional vascular disruption"}]}, {"molecule": "COc1ccc2c(c1O)CCCC=C2c1cc(OC)c(OC)c(OC)c1", "note": "[KGP18, 3-Methoxy-9-(3,4,5-trimethoxyphenyl)-6,7-dihydro-5H-benzo[7]annulen-4-ol, reference compound]", "values": [{"measurement": "GI50", "setting": "[5]", "value": 0.0543, "unit": "nM"}, {"measurement": "GI50", "setting": "[7]; Homo sapiens, NCI-H460, 48 h", "value": 0.0418, "unit": "nM"}, {"measurement": "GI50", "setting": "[6]; Homo sapiens, DU-145, 48 h", "value": 0.0249, "unit": "nM"}]}, {"molecule": "N-(1-hydroxy-2-methoxy-5-(3,4,5-trimethoxyphenyl)-6,7,8,9-tetrahydro-5H-benzo[7]annulen-7-yl)acetamide [Compound 49]", "values": [{"measurement": "% Inhibition of colchicine binding ± SD", "setting": "[1]; compound at 5 μM", "value": "0.4 ± 0.6 (5 μM) %"}, {"measurement": "GI50", "setting": "[7]; NCI-H460, 48 h treatment", "value": 334, "unit": "nM"}, {"measurement": "GI50", "setting": "[6]; DU-145, 48 h treatment", "value": 1200, "unit": "nM"}]}]}
